Source: the EternaBench riboswitch data

System: MS2 coat protein
Test: apparent Kd, MS2 coat protein; higher = weaker binding; RNA-MaP array
Procedure, shortened: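 Apparent Kd is the median of per-cluster binding-curve fits for designed RNAs transcribed from sequenced DNA templates on an Illumina sequencing chip. The RNAs were incubated at room temperature with fluorescently labeled MS2 coat protein at 1.5 nM to 3 μM, with or without input ligand, and designs measured on fewer than 10 clusters were excluded.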

[1] = designed as: OFF switch for tryptophan, no ligand
[2] = ligand present: tryptophan, designed as: OFF switch for tryptophan
[3] = designed as: ON switch for flavin mononucleotide, no ligand
[4] = ligand present: flavin mononucleotide, designed as: ON switch for flavin mononucleotide
[5] = designed as: OFF switch for flavin mononucleotide, no ligand
[6] = ligand present: flavin mononucleotide, designed as: OFF switch for flavin mononucleotide

Sequence	apparent Kd [3]	apparent Kd [4]	apparent Kd [5]	apparent Kd [6]	also measured
GGUUGAUGGUCGGCCGCCACUGUUGGUGCCAUGAGUUAAGUAUAGCACAUGAGGAUCACCCAUGUCAGGACCGGGACUCUACCCG					apparent Kd [1]: 14.6 nM; apparent Kd [2]: 18.1 nM
GGUCUGCCAUUUCAGGAUAUGCUCAGUGCAACAUGAGGAUCACCCAUGUCAGGCUCGAACGACUCGCAGAAGGGAAGUCACGGAUG	102 nM	61.4 nM			
UGUUUGGCUUCCUUUACAUGAGGAUCACCCAUGUUAUGUAAUUAGGAUAUCCAUGUGAGAUGGUUGGAGAAGGAAUGCAUGACG			27 nM	33 nM	
UGGACUGUGACAUGAGGAUCACCCAUGUAAAUAAUUCCGCAUAGAAGGGUCCAACGUAAAUGAAGACAGGAUAUAUGGGAGCGU	45.4 nM	24 nM			
CUCGAGUCAGGAUAUAUUAACAGAACUUCCUAAAUGGACGAAUAGAAGGGACAUGAGGAUCACCCAUGUUUGGC			11.8 nM	11 nM	
AAAUACGUAAAACAUGAGGAUCACCCAUGUACAUUUAUUACCAGAAGGAGCGCUAAAAGUACCAGCUAGGAUAUGGGAAGCAAC	8.05 nM	5.83 nM			
AUAAAACAUGAGGAUCACCCAUGUAUAGAAAGCGCAGGAUAUAGGUGAUCAUAGUACUAUCAAGAAGGGCGGAACC	217 nM	184 nM			
GAGAGGAGGGAGAAGGAGAUAGUCUUCGGCAAUCUAGGAUAUCCACGUAGGGAAUCUCACAUGAGGAUCACCCAUGUUCAGCCG			34.8 nM	31.7 nM	
GGACGUGGGCAGGAUAUGCGAAUUGAUUGAGCGGCAGAAGGGCCUACAUGAGGAUCACCCAUGUAGAUGCUUAC			5.4 nM	11.7 nM	
AACACGCUGGUAGGAUAUUACAACAUGAUGACUCGUCCAAGAAACAACAUGAGGAUCACCCAUGUUAAGAAGGACCACAAGAAA			7.13 nM	7.92 nM	
AUAACAGUGUCGGCCGCCACUAGAACACAUGAGGAUCACCCAUGUGGUGGUACCUCCUAAGACGAUAGGACCGGGACCCAUCUAC					apparent Kd [1]: 134 nM; apparent Kd [2]: 95.2 nM
UUGAUCGCUCAGAAGGACGCGCAGGACCAAGCCGUAGGAUAUGACGAAUGCUAACGGAGUCCACAUGAGGAUCACCCAUGUGCA	65.2 nM	18.9 nM			
UUGAUAGCAGGAUAUACAUGAGGAUCACCCAUGUACAGGCAAAAGGGAACUGACCCACGUAGAAGGGCUUCGCA			10.8 nM	21 nM	
CAUAGAGCUAAGAAGGCGUACGGAGACAGCAUACGAGGAUAUUAACGUCCAUGAACAUGAGGAUCACCCAUGUCGAAAACCAAA	8.42 nM	8.15 nM			
ACUCUCGGCUAAGGAUAUCUCCGACUGACCAAUAGAGAAGGUAGUCGACGUGCGAUCAGACAUGAGGAUCACCCAUGUGAAAUC	7.07 nM	7.14 nM			
GAUUGACAUGAGGAUCACCCAUGUAGCGUAUGGUGACUUCUGAAGGAUAUUAAUGCAGUGGCGGUUAAGAAGGUCAGCUAAUCG			45.7 nM	35 nM	
CAAGCGCAUAAGUACGCAACUACAUGAGGAUCACCCAUGUGAAGAAGGGCACAUCUAUCCCACGUGCAGGAUAUUCUCCAAUUU	44.8 nM	51 nM			
UGAAAUUACGGAGGAUAUCUAUUUACAUGAGGAUCACCCAUGUCCCAGCUACUGCUAUUAUCCGCAGAGAAGGCCGGUGAGUCC	171 nM	105 nM			
ACGAGCCUAGGAUAUACAUGAGGAUCACCCAUGUGACUGAACACUCCGGUAUGUGCGGGUAGAAGGAGGUUCCA			16.3 nM	16.8 nM	
GGGAGAGAGGUCAGGAUAUUGCGGCGAAAUGCAGUCAAGAAGGGACAUGAGGAUCACCCAUGUACAUCAAGAGC			6.38 nM	10.4 nM	
UGGUGCCCUGUAUACAUUGUAAUCCUAAUGCGAGGACCGGUACGGCCGCCACUCGUUGCGGAACAUGAGGAUCACCCAUGUAACA					apparent Kd [1]: 18.3 nM; apparent Kd [2]: 16.6 nM
AAAAUCUGGUGAGGAUAUUGUUGAUGAUACAAACAAGAAGGCACGUUGACAUAGCGGGACAACAUGAGGAUCACCCAUGUCACU			46.6 nM	42.1 nM	
UACAAACAUGAGGAUCACCCAUGUAGUGAUACCAGCAUAACAGAUUGCCCUUGGCAGCACCGGUUUGUACUCAAACGAAGUACGG					apparent Kd (designed as: ON switch for theophylline, no ligand): 64.2 nM; apparent Kd (ligand present: theophylline, designed as: ON switch for theophylline): 52.3 nM
GGAUUAAGCUAGAAGGUACGAUCACCGUGAUGGUAAGGAUAUAGAACGAUGCCGAUUCCAACAUGAGGAUCACCCAUGUUCCUA	447 nM	260 nM			
UAUGUACGUAGGGACAUGAGGAUCACCCAUGUGGUCCGUAUUAGAAGGACGAAUACCGAUAAAACGUAGGAUAUAAUAACUCCG			134 nM	148 nM	
GAACAGCGGCAGAAGGACUCGCGAUUGUGUACGAACAUGAGGAUCACCCAUGUGUGAGUAUUCCAGUAGGAUAUGCGUUCUAUA			17.2 nM	12.1 nM	
GAGUGGUAAGGAUAUAAUACGAAUACGGUGAAACCCGGCGUUUAGAAGGUACAUGAGGAUCACCCAUGUGAUUA			13.2 nM	13.8 nM	

Sequence	apparent Kd [3]	apparent Kd [4]	apparent Kd [5]	apparent Kd [6]	also measured
CAAGAGUUGUACAUUGUGAGGCGUCGGGAACGAGGACCGGUACGGCCGCCACUCGAAAAUUAACAUGAGGAUCACCCAUGUACAC					apparent Kd [1]: 70.8 nM; apparent Kd [2]: 47.7 nM
GGUCGUGAUAAGGAUAUUGGCUGUCGUGCAAUCCAAGAAGGUAUCACAUGAGGAUCACCCAUGUACGCGUGUUG			44.1 nM	85.6 nM	
GUUAUCGAACAUGAGGAUCACCCAUGUCAGAGCGGCCGACAGAGAAGGCCAAUUGACAAAUGAUUGGAGGAUAUCUGUACUUUU	19.3 nM	7.57 nM			
GCAAAGUGAUCGGCCGCCACUGCAAUGCUUAAUGGAGGUCCACAUGAGGAUCACCCAUGUCUUCCCAGGACCGGGAUCUCGAGUU					apparent Kd (designed as: ON switch for tryptophan, no ligand): 60.7 nM; apparent Kd (ligand present: tryptophan, designed as: ON switch for tryptophan): 66.9 nM
CUAGAAGACACGGAGGAUAUGUUGUGUAUUACAUGAGGAUCACCCAUGUUCGGAAGUACCGAUUGACAGAAGGCCGUGCAAUCGCU	6.66 nM	5.73 nM			
CAUCAGAGUGUCAGGAUAUGUUCAAAUAACUCGGGACAGAAGGGACAUGAGGAUCACCCAUGUGCAUAAAUUUA			18.4 nM	46.9 nM	
AAGUCAGGAGGCGAUACCAGUUACGACAUGGCCAGUUACAUGAGGAUCACCCAUGUGCGGAACCCUUGGCAGCGCUUACAUCGCU					apparent Kd (designed as: OFF switch for theophylline, no ligand): 23.1 nM; apparent Kd (ligand present: theophylline, designed as: OFF switch for theophylline): 165 nM
UCAACACAUGAGGAUCACCCAUGUUAUACUAGGGUAGGAUAUGACGUAGUGAAGUGCUCUUCAGAAGGACCAUGGG	64.7 nM	30.1 nM			
AGCGCGAAUAGAUCCAAAGUUAUUAGUGAGCGAGGACCGGUACGGCCGCCACUCGUGGCUCUACAUGAGGAUCACCCAUGUACAU					apparent Kd [1]: 354 nM; apparent Kd [2]: 432 nM
UGGACGCAACGAGCACGAGGUCGGCAGCUACGAGGACCGGUACGGCCGCCACUCGAGUUACGACAUGAGGAUCACCCAUGUAAGG					apparent Kd [1]: 41.6 nM; apparent Kd [2]: 178 nM
AAAAGGAUGAUAGGAUAUCAUAACAUGAGGAUCACCCAUGUACAGACGCAACGCUAAACUAGACAUGAGAAGGAUCACAAAACA	179 nM	82.2 nM			
GGACAACAUGAGGAUCACCCAUGUGAGAAGUGCAAAGGAUAUCGCAGAAGUGAUAACGAACGAGAAGGUUGCCUCU	23.6 nM	10.1 nM			
UCCUCGUAUUAAGGAUAUAGAAAAGUCACAUGAGGAUCACCCAUGUCUAAGGACGCACUAUGAGUCUAGAAGGUAAUCCGGAAU	78.9 nM	65.5 nM			
CUGAGGUUAGGAUAUCUUCUGUUAUCUUCACGAUGAUAAACAGAGAAGGAACAUGAGGAUCACCCAUGUGGUCU			135 nM	99.8 nM	
CACCAAUUUCGAGGAUAUACGGCCGGUUAACAUUCGUCUUACAUGAGGAUCACCCAUGUGUUCGCGUAGAAGGCGAUUCUUAAU	35.4 nM	31.2 nM			
GUGAUACUUGGAGGAUAUGCUUUCACCUGGUACUCUAUUACAGUGACAUGAGGAUCACCCAUGUAGCAGAAGGCCAGUCAUCGA	18.8 nM	9.73 nM			
UAUUUUGCGAAGAAGGAAGCCUCACUGGAAUGCUUAGGAUAUUCUCGCGUGGAGCACAUGCACAUGAGGAUCACCCAUGUACCG	28.7 nM	20.1 nM			
AUACAACAUGAGGAUCACCCAUGUGCUUAAGUUAAAGGAUAUCUAGUGGAUUACAUGCGUAGAGAAGGUUAUUUUA	12.2 nM	8.55 nM			
CCUGAACGGGACAUGAGGAUCACCCAUGUAUGAGACUCAAAGAAGGAUAUCUUACAUACAGUUCGAGAGAAGGUCUAGCAAACG			86.5 nM	54.9 nM	
AUUUGGCGUAGUGUUGCUCGUGGGAUAAAACGAGGACCGGUACGGCCGCCACUCGAUGAUUAACAUGAGGAUCACCCAUGUAAAU					apparent Kd [1]: 24.6 nM; apparent Kd [2]: 104 nM
CUUUACUGAGGAUAUACGCAGAUCUAGAUAUCGUAAUACGAACAUGAGGAUCACCCAUGUAGAAGGCAGGCCGA			12.4 nM	24.1 nM	
AAAUGGGAGGUACGCACCACUACAUGAGGAUCACCCAUGUAUAGAAGGCAGGUCUGGACUCGUCCUGAGGAUAUAUGAUUUGAC			17.9 nM	16.5 nM	
AACAUGAGGAUCACCCAUGUAGGUACUUCUCGACGGCCUACAAGAAGGUGUUGUAAAGUCAAGAACAAGGAUAUUGUGAUGGCU			555 nM	371 nM	
AUUAGGCUGCAGGAUAUGAAUCAUGUAACAAUUUCAGAAGGGCAUACAUGAGGAUCACCCAUGUAGUGAUCCGC			109 nM	220 nM	
AGCGUUGCAGAGAAGGCGGUAUGAGUUACGCUCUCACACAUGAGGAUCACCCAUGUAAUGACGUCCGAGGAUAUCUCACAACUC			5.47 nM	5.81 nM	
UGUCAGGUCCAUAACAUGAGGAUCACCCAUGUAAGGCAUGAGCAGGAUAUCAAAAGUCGUAAGACAGAGAAGGGCUAAAUGACC			7 nM	7.51 nM	
ACUCAACAUGAGGAUCACCCAUGUACUCCAAACAAAGGAUAUUGUGAGUUAAUAUGCAUGCAAGAAGGUUGGUUCA	42.8 nM	36.3 nM			
